Activity calls are given as the source filed them.
Tests used:
[1] = molecular target: Tyrosine-protein kinase JAK3 (Homo sapiens) (UniProt P52333); test: Inhibition of JAK3 (unknown origin)
[2] = molecular target: Angiopoietin-1 receptor (Homo sapiens) (UniProt Q02763); test: Inhibition of Tie2 (unknown origin)
Pyruvate kinase PKM = Pyruvate kinase PKM (Homo sapiens, UniProt P14618); test: Activation of PKM2 in human Huh7 cells assessed as production of pyruvate and ATP by fluorescence assay; assay type: cell-based, Huh-7
Summary of the method: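 Huh7 hepatocellular carcinoma cells were treated with compound and lysed, and the lysate was given PEP and ADP. The pyruvate formed was oxidized by pyruvate oxidase, and the fluorescence, proportional to pyruvate, was read as cellular pyruvate kinase activity.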

[3] = molecular target: Casein kinase I isoform alpha (Homo sapiens) (UniProt P48729); test: Inhibition of CSNK1A1 (unknown origin)
[4] = molecular target: Adrenergic receptor alpha-1 (Homo sapiens) (UniProt P35348+P25100+P35368); test: Binding affinity to alpha-1 adrenergic receptor (unknown origin) by radioligand binding assay
JHH2 = test: Antiproliferative activity against human JHH2 cells at 10 uM after 5 days; assay type: functional, cell-based
Summary of the method: (§1)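 Cells plated in Optimem-GlutaMax medium and cultured overnight before exposure to 10 µM compound. Viability measured with CytoTox-Glo after 5 days of treatment.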

[5] = molecular target: Cannabinoid receptor 1 (Homo sapiens) (UniProt P21554); test: Binding affinity to cannabinoid CB1 receptor (unknown origin)
[6] = molecular target: Sodium-dependent serotonin transporter (Homo sapiens) (UniProt P31645); test: Binding affinity to human 5-HT transporter by radioligand binding assay
Summary of the method: (§2)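 CEREP panel binding measured by displacement of an antagonist radioligand.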

[7] = molecular target: Fibroblast growth factor receptor 1 (Homo sapiens) (UniProt P11362); test: Inhibition of FGFR1 (unknown origin)
[8] = molecular target: Serine/threonine-protein kinase 3 (Homo sapiens) (UniProt Q13188); test: Inhibition of STK3 (unknown origin)
[9] = molecular target: Epidermal growth factor receptor (Homo sapiens) (UniProt P00533); test: Inhibition of EGFR (unknown origin)
[10] = molecular target: Myosin light chain kinase 2, skeletal/cardiac muscle (Homo sapiens) (UniProt Q9H1R3); test: Inhibition of MYLK2 (unknown origin)
[11] = molecular target: Proto-oncogene tyrosine-protein kinase Src (Homo sapiens) (UniProt P12931); test: Inhibition of SRC (unknown origin)
[12] = molecular target: Serine/threonine-protein kinase pim-2 (Homo sapiens) (UniProt Q9P1W9); test: Inhibition of PIM2 (unknown origin)
[13] = molecular target: Serine/threonine-protein kinase Nek2 (Homo sapiens) (UniProt P51955); test: Inhibition of NEK2 (unknown origin)
SNU-449 = test: Antiproliferative activity against human SNU449 cells at 10 uM after 5 days; assay type: functional, cell-based; summary of the method: as §1
[14] = molecular target: Sodium-dependent noradrenaline transporter (Homo sapiens) (UniProt P23975); test: Binding affinity to human norepinephrine transporter by radioligand binding assay; summary of the method: as §2
[15] = molecular target: Mitogen-activated protein kinase 1 (Homo sapiens) (UniProt P28482); test: Inhibition of MAPK1 (unknown origin)
[16] = molecular target: Tyrosine-protein kinase Lck (Homo sapiens) (UniProt P06239); test: Inhibition of LCK (unknown origin)
[17] = molecular target: Muscarinic acetylcholine receptor M1 (Homo sapiens) (UniProt P11229); test: Binding affinity to human muscarinic M1 receptor by radioligand binding assay; summary of the method: as §2
[18] = molecular target: Histamine H1 receptor (Homo sapiens) (UniProt P35367); test: Binding affinity to human histamine H1 receptor by radioligand binding assay; summary of the method: as §2
[19] = molecular target: Serine/threonine-protein kinase PAK 4 (Homo sapiens) (UniProt O96013); test: Inhibition of PAK4 (unknown origin)
[20] = molecular target: 3-phosphoinositide-dependent protein kinase 1 (Homo sapiens) (UniProt O15530); test: Inhibition of PDK1 (unknown origin)
[21] = molecular target: 5-hydroxytryptamine receptor 2B (Homo sapiens) (UniProt P41595); test: Binding affinity to human 5-HT2B receptor by radioligand binding assay
Summary of the method: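 CEREP panel binding measured by displacement of an agonist radioligand.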

[22] = molecular target: Casein kinase II subunit alpha' (Homo sapiens) (UniProt P19784); test: Inhibition of CSNK2A2 (unknown origin)
[23] = molecular target: cGMP-inhibited 3',5'-cyclic phosphodiesterase 3B (Homo sapiens) (UniProt Q13370); test: Binding affinity to human PDE3B
[24] = molecular target: RAC-alpha serine/threonine-protein kinase (Homo sapiens) (UniProt P31749); test: Inhibition of AKT1 (unknown origin)
[25] = molecular target: Ephrin type-A receptor 2 (Homo sapiens) (UniProt P29317); test: Inhibition of EPHA2 (unknown origin)
Homo sapiens = species on record: Homo sapiens; test: Binding affinity to sodium channel site 2 (unknown origin) by radioligand binding assay; summary of the method: as §2

Chain of Tyrosine-protein kinase Lck (Homo sapiens) (P06239 2-509 limits assumed): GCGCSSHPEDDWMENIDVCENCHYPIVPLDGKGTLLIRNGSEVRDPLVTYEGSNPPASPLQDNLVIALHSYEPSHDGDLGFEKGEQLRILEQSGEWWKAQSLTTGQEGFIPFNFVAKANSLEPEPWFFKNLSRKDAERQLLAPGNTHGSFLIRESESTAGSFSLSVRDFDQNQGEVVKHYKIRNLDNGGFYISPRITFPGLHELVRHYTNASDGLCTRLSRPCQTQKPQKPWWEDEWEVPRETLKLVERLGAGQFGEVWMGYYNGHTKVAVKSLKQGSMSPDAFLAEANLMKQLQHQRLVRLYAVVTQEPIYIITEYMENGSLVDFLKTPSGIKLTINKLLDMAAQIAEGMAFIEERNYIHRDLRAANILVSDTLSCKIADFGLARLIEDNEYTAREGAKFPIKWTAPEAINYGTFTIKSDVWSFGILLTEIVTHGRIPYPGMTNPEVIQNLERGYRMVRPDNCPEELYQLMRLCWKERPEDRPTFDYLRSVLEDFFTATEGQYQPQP
Chain of Serine/threonine-protein kinase PAK 4 (Homo sapiens) (O96013 whole entry, looked up): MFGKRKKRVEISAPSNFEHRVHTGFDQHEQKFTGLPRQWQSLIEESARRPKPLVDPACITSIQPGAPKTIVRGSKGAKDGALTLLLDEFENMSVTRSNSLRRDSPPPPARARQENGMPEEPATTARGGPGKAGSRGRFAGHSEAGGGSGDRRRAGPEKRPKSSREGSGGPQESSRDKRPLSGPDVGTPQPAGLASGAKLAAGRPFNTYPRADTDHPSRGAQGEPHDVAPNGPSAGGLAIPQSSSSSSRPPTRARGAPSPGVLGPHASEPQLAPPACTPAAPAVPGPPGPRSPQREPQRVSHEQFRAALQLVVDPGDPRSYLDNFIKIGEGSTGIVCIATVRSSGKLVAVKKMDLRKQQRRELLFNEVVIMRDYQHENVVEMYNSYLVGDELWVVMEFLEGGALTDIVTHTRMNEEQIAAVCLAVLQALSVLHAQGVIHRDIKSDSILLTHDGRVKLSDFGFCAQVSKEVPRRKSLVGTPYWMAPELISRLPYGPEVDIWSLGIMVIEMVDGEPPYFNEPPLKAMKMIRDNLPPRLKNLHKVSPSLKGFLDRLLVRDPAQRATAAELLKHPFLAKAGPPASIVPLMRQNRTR
Chain of Ephrin type-A receptor 2 (Homo sapiens) (P29317 whole entry): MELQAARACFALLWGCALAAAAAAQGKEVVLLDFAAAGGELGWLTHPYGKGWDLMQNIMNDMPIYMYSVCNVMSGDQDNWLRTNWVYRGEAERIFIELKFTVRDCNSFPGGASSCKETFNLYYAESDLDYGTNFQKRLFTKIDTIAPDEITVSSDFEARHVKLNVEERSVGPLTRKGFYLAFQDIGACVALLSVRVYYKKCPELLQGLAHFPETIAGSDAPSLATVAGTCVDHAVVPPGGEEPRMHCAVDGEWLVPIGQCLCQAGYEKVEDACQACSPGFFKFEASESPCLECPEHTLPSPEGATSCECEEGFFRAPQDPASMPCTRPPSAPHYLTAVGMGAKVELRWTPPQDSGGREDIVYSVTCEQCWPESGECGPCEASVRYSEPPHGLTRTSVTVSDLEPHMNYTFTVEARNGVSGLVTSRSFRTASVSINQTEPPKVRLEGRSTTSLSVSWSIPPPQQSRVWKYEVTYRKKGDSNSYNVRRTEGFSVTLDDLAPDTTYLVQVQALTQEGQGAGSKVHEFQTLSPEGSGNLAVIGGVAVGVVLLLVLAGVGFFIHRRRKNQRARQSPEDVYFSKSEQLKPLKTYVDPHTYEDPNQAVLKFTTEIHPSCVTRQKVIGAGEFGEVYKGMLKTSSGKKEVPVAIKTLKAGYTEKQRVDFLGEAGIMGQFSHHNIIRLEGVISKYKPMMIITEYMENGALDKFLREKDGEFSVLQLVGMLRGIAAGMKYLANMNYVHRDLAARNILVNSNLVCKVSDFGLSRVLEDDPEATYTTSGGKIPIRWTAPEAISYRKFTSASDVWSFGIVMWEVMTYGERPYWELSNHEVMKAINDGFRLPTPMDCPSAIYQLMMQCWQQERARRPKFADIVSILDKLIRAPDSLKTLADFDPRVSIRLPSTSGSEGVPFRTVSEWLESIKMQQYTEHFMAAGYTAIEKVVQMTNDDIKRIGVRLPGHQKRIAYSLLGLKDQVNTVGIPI
Chain of Serine/threonine-protein kinase pim-2 (Homo sapiens) (Q9P1W9 whole entry, looked up): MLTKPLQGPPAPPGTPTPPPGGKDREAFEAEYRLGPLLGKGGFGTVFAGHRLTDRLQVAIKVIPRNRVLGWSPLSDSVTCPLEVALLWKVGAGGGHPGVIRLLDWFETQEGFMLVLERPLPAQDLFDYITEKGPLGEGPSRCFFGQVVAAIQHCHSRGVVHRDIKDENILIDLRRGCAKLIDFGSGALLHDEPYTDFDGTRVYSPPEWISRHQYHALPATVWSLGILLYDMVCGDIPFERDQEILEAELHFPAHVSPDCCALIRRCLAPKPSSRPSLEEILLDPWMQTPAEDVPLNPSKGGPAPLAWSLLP
Chain of Serine/threonine-protein kinase 3 (Homo sapiens) (Q13188 whole entry): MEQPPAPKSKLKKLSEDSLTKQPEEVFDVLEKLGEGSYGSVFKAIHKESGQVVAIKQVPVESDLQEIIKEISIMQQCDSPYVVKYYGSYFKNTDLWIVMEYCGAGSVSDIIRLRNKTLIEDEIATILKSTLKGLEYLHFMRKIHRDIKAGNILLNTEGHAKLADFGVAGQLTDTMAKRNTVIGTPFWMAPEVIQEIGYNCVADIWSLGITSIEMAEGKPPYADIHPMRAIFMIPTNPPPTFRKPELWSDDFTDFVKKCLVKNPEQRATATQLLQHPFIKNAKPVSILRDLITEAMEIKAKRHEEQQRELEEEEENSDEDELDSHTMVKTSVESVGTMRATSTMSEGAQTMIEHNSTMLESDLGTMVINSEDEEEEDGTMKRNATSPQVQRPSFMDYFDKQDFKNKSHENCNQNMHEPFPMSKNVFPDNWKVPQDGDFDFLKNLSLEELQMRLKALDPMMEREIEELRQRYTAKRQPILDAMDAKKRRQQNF
Chain of Cannabinoid receptor 1 (Homo sapiens) (P21554 whole entry): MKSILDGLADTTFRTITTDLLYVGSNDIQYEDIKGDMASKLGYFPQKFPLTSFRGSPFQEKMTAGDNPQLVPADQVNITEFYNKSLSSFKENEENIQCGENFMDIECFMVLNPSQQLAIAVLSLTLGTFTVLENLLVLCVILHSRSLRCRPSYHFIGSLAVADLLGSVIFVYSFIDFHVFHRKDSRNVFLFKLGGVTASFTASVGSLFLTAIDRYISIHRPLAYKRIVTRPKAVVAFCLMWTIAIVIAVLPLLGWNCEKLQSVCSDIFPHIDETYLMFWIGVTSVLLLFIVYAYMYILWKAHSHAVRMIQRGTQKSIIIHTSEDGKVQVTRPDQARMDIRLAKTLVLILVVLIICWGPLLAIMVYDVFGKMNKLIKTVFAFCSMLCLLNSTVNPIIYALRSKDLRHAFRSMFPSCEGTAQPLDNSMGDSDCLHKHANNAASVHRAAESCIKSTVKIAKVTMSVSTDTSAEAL
Chain of cGMP-inhibited 3',5'-cyclic phosphodiesterase 3B (Homo sapiens) (Q13370 whole entry, looked up): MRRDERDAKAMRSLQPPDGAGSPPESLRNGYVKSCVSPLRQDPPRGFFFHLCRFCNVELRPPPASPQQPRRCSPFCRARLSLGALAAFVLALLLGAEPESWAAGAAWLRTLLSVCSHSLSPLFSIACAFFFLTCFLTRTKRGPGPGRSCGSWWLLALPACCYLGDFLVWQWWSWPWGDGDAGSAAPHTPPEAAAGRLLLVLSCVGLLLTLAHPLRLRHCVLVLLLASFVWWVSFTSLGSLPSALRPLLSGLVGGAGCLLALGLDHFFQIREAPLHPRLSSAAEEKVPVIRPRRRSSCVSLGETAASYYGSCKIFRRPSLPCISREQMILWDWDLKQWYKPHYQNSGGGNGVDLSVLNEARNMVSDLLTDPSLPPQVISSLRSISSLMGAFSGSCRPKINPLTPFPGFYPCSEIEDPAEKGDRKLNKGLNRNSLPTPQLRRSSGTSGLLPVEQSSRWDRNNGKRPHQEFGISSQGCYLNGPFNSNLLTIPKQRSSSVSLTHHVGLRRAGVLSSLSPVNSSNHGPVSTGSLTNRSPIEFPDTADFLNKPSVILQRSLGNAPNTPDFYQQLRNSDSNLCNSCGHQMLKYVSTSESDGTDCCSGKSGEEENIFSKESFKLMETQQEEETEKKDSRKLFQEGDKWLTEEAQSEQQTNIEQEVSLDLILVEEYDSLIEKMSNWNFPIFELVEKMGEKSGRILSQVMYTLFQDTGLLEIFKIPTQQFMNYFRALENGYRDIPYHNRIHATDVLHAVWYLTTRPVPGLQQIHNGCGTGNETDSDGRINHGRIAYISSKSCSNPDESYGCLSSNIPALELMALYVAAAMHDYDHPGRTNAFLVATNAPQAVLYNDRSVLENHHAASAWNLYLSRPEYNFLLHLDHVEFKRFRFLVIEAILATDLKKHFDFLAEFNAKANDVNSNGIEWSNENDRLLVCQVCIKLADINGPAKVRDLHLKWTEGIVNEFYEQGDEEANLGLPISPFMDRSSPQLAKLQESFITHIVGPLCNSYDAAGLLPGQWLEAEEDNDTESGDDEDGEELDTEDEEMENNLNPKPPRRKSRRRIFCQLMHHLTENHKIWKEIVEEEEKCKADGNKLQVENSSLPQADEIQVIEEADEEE
Chain of RAC-alpha serine/threonine-protein kinase (Homo sapiens) (P31749 whole entry): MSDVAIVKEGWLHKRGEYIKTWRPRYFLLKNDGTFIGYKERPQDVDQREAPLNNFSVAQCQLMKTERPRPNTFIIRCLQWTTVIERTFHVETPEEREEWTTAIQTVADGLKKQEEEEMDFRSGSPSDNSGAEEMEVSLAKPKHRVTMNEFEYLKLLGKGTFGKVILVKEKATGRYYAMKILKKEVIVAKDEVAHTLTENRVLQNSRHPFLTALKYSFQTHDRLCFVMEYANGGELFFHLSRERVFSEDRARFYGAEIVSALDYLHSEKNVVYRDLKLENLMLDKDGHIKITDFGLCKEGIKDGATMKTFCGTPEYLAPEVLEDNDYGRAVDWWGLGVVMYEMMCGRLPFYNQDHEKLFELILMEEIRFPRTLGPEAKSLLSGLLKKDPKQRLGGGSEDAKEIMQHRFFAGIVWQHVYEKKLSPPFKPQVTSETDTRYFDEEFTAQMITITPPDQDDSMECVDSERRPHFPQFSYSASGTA

Cc1cccc2nc(Cn3cnc4ccccc43)cc(=O)n12
inactive: inhibition [1] | inhibition [2] | inhibition [3] | Activity [4] | Activity (JHH2) | Activity [5] | Activity [6] | inhibition [7] | inhibition [8] | inhibition [9] | inhibition [10] | inhibition [11] | inhibition [12] | inhibition [13] | Activity (SNU-449) | Activity [14] | inhibition [15] | inhibition [16] | Activity [17] | Activity [18] | inhibition [19] | inhibition [20] | Activity [21] | inhibition [22] | Activity [23] | inhibition [24] | inhibition [25] | Activity (Homo sapiens)
70 nM: EC50 (Pyruvate kinase PKM)

Reference: ChEMBL document CHEMBL2385076, “Discovery of 2-((1H-benzo[d]imidazol-1-yl)methyl)-4H-pyrido[1,2-a]pyrimidin-4-ones as novel PKM2 activators” (Bioorg Med Chem Lett, 2013)
